Results on two compounds are retold here after ChEMBL document CHEMBL1777771, “Efficient synthesis and chiral separation of 11C-labeled ibuprofen assisted by DMSO for imaging of in vivo behavior of the individual isomers by positron emission tomography” (Bioorg Med Chem, 2011).

Assay type in all cases: ADME, organism-based; call rule not given here
Common to all, as to settings: in vivo, 0.5 h

One series concerns Liver. As to the kind of experiment: Biodistribution in mouse liver at 9 to 12 MBq, iv after 30 mins by PET analysis. The gist of the method:
(§1)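 Normal male BALB/c mice, 6–7 wk, under isoflurane with a heating pad. Each enantiomer given as a 0.2 mL iv bolus (<0.18 nmol) diluted in saline. PET acquired for 30 min in 13 frames and reconstructed by FBP without attenuation correction. Regional radioactivity taken from VOI analysis of time-activity curves.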

The subject of series [1] is Plasma. The experiment in a line: Drug level in mouse plasma assessed as [11C]-ibuprofen level at 70 to 125 MBq, iv after 30 mins by HPLC analysis. The gist of the method:
(§2)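 Normal mice, 20–25 g, n = 3 per isomer; iv dose <0.43 nmol. Decapitated at 30 min. Heparinized blood centrifuged to plasma; plasma radioactivity counted in a dose calibrator as % dose/mL. Plasma deproteinized with 2 volumes of ethanol and filtered, then run on chiral reversed-phase OJ-RH HPLC with radiodetection. Peaks identified by co-injected unlabeled ibuprofen; fractions decay- and baseline-corrected; mean ± SD.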

For series [2], the system named is Mus musculus. The experiment in a line: Biodistribution in LPS treated BALB/c mouse anti-collagen antibody-induced arthritis model ankle of hindlimb at 9 to 12 MBq, iv after 30 mins by PET analysis relative to normal mouse. An outline of the steps:
(§3)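 Male BALB/c mice, 6–7 wk. Arthritis induced with an iv anti-type II collagen mAb cocktail (1.5 mg), then ip LPS (30 μg) on day 3; mice used 4 days after LPS with a score of 3 in each limb. Enantiomer given as an iv bolus (<0.18 nmol, in saline). Dynamic PET for 30 min under isoflurane. VOIs drawn on ankles and heart; SUV time-activity curves. Each mouse received both isomers 5 h apart.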

For series [3], the system named is Mus musculus. The experiment in a line: Biodistribution in mouse cerebrum at 9 to 12 MBq, iv after 30 mins by PET analysis. An outline of the steps:
as §1

Series [4] has as its system Mus musculus. The experiment in a line: Biodistribution in LPS treated BALB/c mouse anti-collagen antibody-induced arthritis model arthritic joints at 9 to 12 MBq, iv after 30 mins by PET analysis. The gist of the method: as §3
The subject of the next series is Urinary bladder. As to the kind of experiment: Biodistribution in mouse bladder at 9 to 12 MBq, iv after 30 mins by PET analysis. An outline of the steps: as §1
For series [5], the system named is Plasma. The experiment in a line: Drug level in mouse plasma assessed as (S)-[11C]-ibuprofen level at 70 to 125 MBq, iv after 30 mins by HPLC analysis. An outline of the steps:
as §2

Series [6] deals with Plasma. As to the kind of experiment: Drug level in mouse plasma assessed as (R)-[11C]-ibuprofen level at 70 to 125 MBq, iv after 30 mins by HPLC analysis. An outline of the steps:
as §2

Another series concerns Heart. As to the kind of experiment: Biodistribution in LPS treated BALB/c mouse anti-collagen antibody-induced arthritis model heart at 9 to 12 MBq, iv after 30 mins by PET analysis. The gist of the method: as §3
Series [7] deals with Plasma. The experiment in a line: Drug level in mouse plasma assessed as radioactivity of [11C]-ibuprofen at 70 to 125 MBq, iv after 30 mins by HPLC analysis. The gist of the method: as §2
Series [8] relates to Plasma. As to the kind of experiment: Drug level in mouse plasma at 70 to 125 MBq, iv after 30 mins by HPLC analysis. The gist of the method: as §2
Another series relates to Kidney. The experiment in a line: Biodistribution in mouse kidney at 9 to 12 MBq, iv after 30 mins by PET analysis. The gist of the method:
as §1

Series [9] deals with Plasma. The experiment in a line: Drug level in mouse plasma assessed as fraction of metabolites level at 70 to 125 MBq, iv after 30 mins by HPLC analysis. An outline of the steps: as §2

Turning to `CC(C)Cc1ccc([C@H]([11CH3])C(=O)O)cc1`, the Drug uptake result with Liver is given as “Active”; with Plasma [1], 66%; in the series with Mus musculus [3] it was “Active”; with Mus musculus [4], “Active”; with Urinary bladder, “Active”; in the series with Plasma [5] it was 65%. Further, the Drug uptake with Plasma [6] is 0.78%; with Heart it was “Not Active”; with Plasma [7], 6.2 %ID/ml; with Plasma [8], 8.9 %ID/ml; in the series with Kidney, “Active”; in the series with Plasma [9], 34%. Also, in the series on Mus musculus [2], the “fold change (FC)” value is > 2.
As for `CC(C)Cc1ccc([C@@H]([11CH3])C(=O)O)cc1`, the Drug uptake result was “Active” in the series with Liver; 75% in the series on Plasma [1]; “Active” in the series on Mus musculus [3]; “Active” with Mus musculus [4]; “Active” with Urinary bladder; 52% in the series on Plasma [5]. Moreover, the Drug uptake is listed as 23% in the series on Plasma [6]; “Not Active” with Heart; 5.9 %ID/ml in the series with Plasma [7]; 8.3 %ID/ml in the series on Plasma [8]; “Active” with Kidney; 25% with Plasma [9]. Moreover, the “fold change (FC)” value in the series on Mus musculus [2] is listed as > 2.
